Experimental data reported in ChEMBL document CHEMBL4765370, “Design, synthesis, and biological evaluation of aryl piperazines with potential as antidiabetic agents via the stimulation of glucose uptake and inhibition of NADH:ubiquinone oxidoreductase” (Eur J Med Chem, 2020).
Converted amounts (≈) assume the structure as drawn.

What was measured:
[1] = AUCall in C57 Black mouse plasma at 10 mg/kg, po; format: ADME, organism-based; parameters: dose 10 mg/kg
Summary of the method: (§1)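 Male C57BL/6 mice were given a single 10 mg/kg dose either intravenously or orally. The oral and IV solutions were formulated in 10% DMSO, 10% cremaphor and 80% saline. Concentrations in plasma and in the tissues collected were determined after dosing, with n = 3 per route. Values are given as mean ± SEM.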

[2] = Intrinsic clearance in human microsomes at 1 uM up to 120 mins by HPLC/MS-MS analysis; format: ADME, Microsome
[3] = Apparent permeability in MDCK-MDR1 cells at 10 uM after 30 mins by LC-MS/MS analysis; format: ADME, cell-based, Canis lupus familiaris; conditions: dog
Summary of the method: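 Test article was taken from a 10 mM DMSO stock and diluted in DMEM to a final 10 µM donor solution, with 10 µM propranolol as internal standard. It was applied to hMDR1-MDCK monolayers on filters. Transfer to the receiver compartment was measured over 30 min in both directions, apical-to-basolateral and basolateral-to-apical. Quantification was by LC-MS/MS, n = 3.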

[4] = Cmax in C57 Black mouse plasma at 10 mg/kg, iv; format: ADME, organism-based; parameters: route intravenous, dose 10 mg/kg; summary of the method: as §1
CYP2C19 = CYP2C19 (Homo sapiens, UniProt P33261); assay: Inhibition of human CYP2C19 using fluorogenic substrate incubated for 60 mins in presence of NADPH by fluorescence assay relative to control; format: ADME; conditions: probe fluorogenic substrate
Summary of the method: (§2)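 Baculosomes each expressing a single cDNA-derived human P450 isozyme were incubated with compound at 10 µM, a fluorogenic substrate and NADPH. Incubation was at 37 °C for at least 60 min before fluorescence was read, n = 3.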

[5] = Protein binding mouse serum at 1 uM after 60 to 120 mins by HPLC-MS/MS analysis; format: ADME, cell-free; conditions: time 60-120 min, read-out: PB (converted)
[6] = Cmax in C57 Black mouse brain at 10 mg/kg, po; format: ADME, organism-based; parameters: route oral, dose 10 mg/kg; summary of the method: as §1
[7] = Bioavailability in C57 Black mouse at 10 mg/kg, iv or po; conditions: in vivo
[8] = Cmax in C57 Black mouse kidney at 10 mg/kg, po; format: ADME, organism-based; parameters: route oral, dose 10 mg/kg; summary of the method: as §1
[9] = AUCinfinity in C57 Black mouse liver at 10 mg/kg, po; format: ADME, organism-based; parameters: time infinity, route oral, dose 10 mg/kg; summary of the method: as §1
[10] = Half life in human hepatocytes at 1 uM up to 120 mins by HPLC-MS/MS analysis; format: ADME, cell-based, Hepatocyte
[11] = AUCall in C57 Black mouse brain at 10 mg/kg, iv; format: ADME, organism-based; parameters: dose 10 mg/kg; summary of the method: as §1
[12] = AUCall in C57 Black mouse brain at 10 mg/kg, po; format: ADME, organism-based; parameters: dose 10 mg/kg; summary of the method: as §1
CYP2C9 = CYP2C9 (Homo sapiens, UniProt P11712); assay: Inhibition of human CYP2C9 using fluorogenic substrate incubated for 60 mins in presence of NADPH by fluorescence assay relative to control; format: ADME; conditions: probe fluorogenic substrate; summary of the method: as §2
[13] = Tmax in C57 Black mouse liver at 10 mg/kg, po; format: ADME, organism-based
Summary of the method: (§3)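 Male C57BL/6 mice (n = 3) dosed at 10 mg/kg by IV or oral (PO) route. Dosing solutions were formulated in 10% DMSO, 10% cremaphor and 80% saline. Compound levels were measured in plasma and tissues over time, and values are given as mean ± SEM.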

[14] = Half life in C57 Black mouse kidney at 10 mg/kg, po; format: ADME, organism-based; summary of the method: as §3
[15] = Thermodynamic solubility of compound in PBS at 1 mg/ml after 24 hrs by LC-MS/MS analysis; format: physicochemical; conditions: read-out: Therm_solubility
Summary of the method: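 Compound was equilibrated at 1 mg/mL and at 0.1 mg/mL in PBS containing 5% (v/v) DMSO, for 24 h at 21 °C. Samples were centrifuged at 15,000 g for 10 min and the supernatant was quantified by LC-MS/MS, n = 3.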

[16] = AUCall in C57 Black mouse spleen at 10 mg/kg, po; format: ADME, organism-based; parameters: dose 10 mg/kg; summary of the method: as §1
[17] = AUCinfinity in C57 Black mouse kidney at 10 mg/kg, iv; format: ADME, organism-based; parameters: route intravenous, time infinity, dose 10 mg/kg; summary of the method: as §1
[18] = Half life in C57 Black mouse muscle at 10 mg/kg, iv; format: ADME, organism-based, Muscle tissue; summary of the method: as §3
[19] = Cmax in C57 Black mouse liver at 10 mg/kg, po; format: ADME, organism-based; parameters: route oral, dose 10 mg/kg; summary of the method: as §1
[20] = AUCinfinity in C57 Black mouse liver at 10 mg/kg, iv; format: ADME, organism-based; parameters: route intravenous, time infinity, dose 10 mg/kg; summary of the method: as §1
[21] = AUCinfinity in C57 Black mouse spleen at 10 mg/kg, iv; format: ADME, organism-based; parameters: time infinity, route intravenous, dose 10 mg/kg; summary of the method: as §1
[22] = Efflux ratio of apparent permeability in MDCK-MDR1 cells at 10 uM after 30 mins by LC-MS/MS analysis; format: ADME, cell-based, Canis lupus familiaris; conditions: dog
Summary of the method: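 hMDR1-MDCK monolayers on filters; compound at 10 µM final in DMEM (from 10 mM DMSO stock) with 10 µM propranolol internal standard in donor. Transfer measured apical-to-basolateral and basolateral-to-apical over 30 min; receiver samples by LC-MS/MS; n = 3.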

[23] = AUCall in C57 Black mouse liver at 10 mg/kg, iv; format: ADME, organism-based; parameters: dose 10 mg/kg; summary of the method: as §1
[24] = Clearance in C57 Black mouse assessed as liver blood flow at 10 mg/kg, iv or po; format: ADME, organism-based; conditions: in vivo
[25] = Cmax in C57 Black mouse muscle at 10 mg/kg, iv; format: ADME, organism-based, Muscle tissue; parameters: route intravenous, dose 10 mg/kg; summary of the method: as §1
[26] = Volume of distribution in C57 Black mouse spleen at 10 mg/kg, iv; format: ADME, organism-based; summary of the method: as §3
[27] = Volume of distribution in C57 Black mouse brain at 10 mg/kg, iv; format: ADME, organism-based; summary of the method: as §3
[28] = AUClast in C57 Black mouse brain at 10 mg/kg, po; format: ADME, organism-based; parameters: route oral, time 0 - last, dose 10 mg/kg; summary of the method: as §1
[29] = Intrinsic clearance in mouse hepatocytes at 1 uM up to 120 mins by HPLC-MS/MS analysis; format: ADME, cell-based, Hepatocyte; conditions: 2 h
[30] = Tmax in C57 Black mouse plasma at 10 mg/kg, po; format: ADME, organism-based; summary of the method: as §3
[31] = Half life in C57 Black mouse spleen at 10 mg/kg, po; format: ADME, organism-based; summary of the method: as §3
[32] = AUClast in C57 Black mouse plasma at 10 mg/kg, po; format: ADME, organism-based; parameters: route oral, time 0 - last, dose 10 mg/kg; summary of the method: as §1
[33] = Tmax in C57 Black mouse kidney at 10 mg/kg, iv; format: ADME, organism-based; summary of the method: as §3
[34] = AUCinfinity in C57 Black mouse spleen at 10 mg/kg, po; format: ADME, organism-based; parameters: time infinity, route oral, dose 10 mg/kg; summary of the method: as §1
[35] = Stability in human plasma assessed as parent compound remaining at 1 uM after 2 hrs by HPC-MS/MS analysis; format: ADME, cell-free; conditions: read-out: Stabilty
Summary of the method: (§4)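 Buffer containing test compound at 1 µM was mixed with human or mouse blood plasma and incubated at 37 °C for 60–120 min. Parent compound remaining gave the plasma half-life and the percentage stable at 2 h.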

[36] = Tmax in C57 Black mouse muscle at 10 mg/kg, iv; format: ADME, organism-based, Muscle tissue; summary of the method: as §3
[37] = Tmax in C57 Black mouse plasma at 10 mg/kg, iv; format: ADME, organism-based; summary of the method: as §3
CYP2D6 = CYP2D6 (Homo sapiens, UniProt P10635); assay: Inhibition of human CYP2D6 using fluorogenic substrate incubated for 60 mins in presence of NADPH by fluorescence assay relative to control; format: ADME; conditions: probe fluorogenic substrate; summary of the method: as §2
[38] = Half life in mouse plasma at 1 uM after 60 to 120 mins by HPLC-MS/MS analysis; format: ADME, cell-free; conditions: time 60-120 min; summary of the method: as §4
[39] = AUCall in C57 Black mouse liver at 10 mg/kg, po; format: ADME, organism-based; parameters: dose 10 mg/kg; summary of the method: as §1
[40] = Half life in C57 Black mouse brain at 10 mg/kg, iv; format: ADME, organism-based; summary of the method: as §1

Chain of CYP2C9 (P11712 whole entry): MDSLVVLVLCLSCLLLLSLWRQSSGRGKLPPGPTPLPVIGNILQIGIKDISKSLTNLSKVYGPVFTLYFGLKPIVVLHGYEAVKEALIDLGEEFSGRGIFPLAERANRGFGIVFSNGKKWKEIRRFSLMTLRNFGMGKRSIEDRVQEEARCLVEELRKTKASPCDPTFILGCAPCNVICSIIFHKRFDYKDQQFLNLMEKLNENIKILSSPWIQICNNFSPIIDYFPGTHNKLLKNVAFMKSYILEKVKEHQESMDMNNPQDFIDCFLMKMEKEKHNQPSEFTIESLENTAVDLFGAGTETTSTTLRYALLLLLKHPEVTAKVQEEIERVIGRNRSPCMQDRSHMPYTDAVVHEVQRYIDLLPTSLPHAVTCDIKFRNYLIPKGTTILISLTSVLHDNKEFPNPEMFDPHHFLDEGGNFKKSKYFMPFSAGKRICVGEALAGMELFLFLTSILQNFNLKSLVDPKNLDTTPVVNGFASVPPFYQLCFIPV
Chain of CYP2C19 (P33261 whole entry): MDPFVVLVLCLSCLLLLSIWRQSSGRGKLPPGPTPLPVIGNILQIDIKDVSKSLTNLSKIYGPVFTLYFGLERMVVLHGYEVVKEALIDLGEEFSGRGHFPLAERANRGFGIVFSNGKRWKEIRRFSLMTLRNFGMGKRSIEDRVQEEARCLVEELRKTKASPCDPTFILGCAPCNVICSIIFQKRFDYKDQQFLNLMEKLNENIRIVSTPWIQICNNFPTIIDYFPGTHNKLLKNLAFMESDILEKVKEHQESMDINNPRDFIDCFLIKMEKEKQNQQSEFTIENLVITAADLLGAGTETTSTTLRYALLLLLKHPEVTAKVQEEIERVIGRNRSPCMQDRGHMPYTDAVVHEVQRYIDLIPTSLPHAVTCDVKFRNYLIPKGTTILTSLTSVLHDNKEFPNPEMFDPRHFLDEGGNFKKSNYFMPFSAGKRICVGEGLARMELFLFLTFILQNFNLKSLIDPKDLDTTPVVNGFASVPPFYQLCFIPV
Chain of CYP2D6 (P10635 whole entry): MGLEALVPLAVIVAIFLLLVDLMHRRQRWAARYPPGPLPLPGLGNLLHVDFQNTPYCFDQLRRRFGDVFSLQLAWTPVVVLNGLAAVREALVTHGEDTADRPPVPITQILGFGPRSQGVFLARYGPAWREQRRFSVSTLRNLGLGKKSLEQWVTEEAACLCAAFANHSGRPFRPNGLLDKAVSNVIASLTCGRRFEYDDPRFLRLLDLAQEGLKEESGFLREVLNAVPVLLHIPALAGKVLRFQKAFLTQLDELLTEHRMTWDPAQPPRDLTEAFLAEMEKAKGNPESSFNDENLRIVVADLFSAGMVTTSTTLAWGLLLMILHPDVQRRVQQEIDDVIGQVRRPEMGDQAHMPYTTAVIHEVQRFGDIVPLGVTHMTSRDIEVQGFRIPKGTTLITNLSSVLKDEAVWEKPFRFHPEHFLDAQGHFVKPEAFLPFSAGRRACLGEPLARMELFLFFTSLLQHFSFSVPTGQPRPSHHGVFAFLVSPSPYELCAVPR

- AUC [1]: 520 ng·h/mL
- microsomal CLint at 1 µM [2]: 116 µL/min/mg
- Papp at 0.5 h, 10 µM [3]: 27.1 ×10⁻⁶ cm/s
- Cmax [4]: 996 ng/mL
- inhibition at 1 h (CYP2C19): 75.5%
- fraction unbound at 1 µM [5]: 0.0052
- Cmax [6]: 1430 ng/mL
- Bioavailability [7]: 21.4%
- Cmax [8]: 1640 ng/mL
- AUC(0-inf) [9]: 4090 ng·h/mL
- half-life at 1 µM [10]: 3 min
- AUC [11]: 246 ng·h/mL
- AUC [12]: 763 ng·h/mL
- inhibition at 1 h (CYP2C9): 74.2%
- Tmax [13]: 15 min
- half-life [14]: 34.2 min
- solubility thermodynamic at 24 h [15]: 4 µg/mL (≈ 10.5 µM)
- AUC [16]: 1260 ng·h/mL
- AUC(0-inf) [17]: 348 ng·h/mL
- half-life [18]: 31.2 min
- Cmax [19]: 4880 ng/mL
- AUC(0-inf) [20]: 531 ng·h/mL
- AUC(0-inf) [21]: 475 ng·h/mL
- efflux ratio at 0.5 h, 10 µM [22]: 0.9
- AUC [23]: 487 ng·h/mL
- clearance [24]: 90 mL/min/kg
- Cmax [25]: 165 ng/mL
- Vd [26]: 3.19 L/kg
- Vd [27]: 1.83 L/kg
- AUC(0-t) [28]: 763 ng·h/mL
- CLH [29]: 8 µL/min
- Tmax [30]: 15 min
- half-life [31]: 66 min
- AUC(0-t) [32]: 520 ng·h/mL
- Tmax [33]: 1.8 min
- AUC(0-inf) [34]: 1270 ng·h/mL
- remaining at 2 h, 1 µM [35]: 80%
- Tmax [36]: 1.8 min
- Tmax [37]: 1.8 min
- inhibition at 1 h (CYP2D6): -2.7%
- half-life at 1 µM [38]: 327 min
- AUC [39]: 4050 ng·h/mL
- half-life [40]: 30 min
SMILES: O=C(CCCc1cccs1)N1CCN(c2ccc(C(F)(F)F)cc2)CC1
